# Assay results reported in ChEMBL document CHEMBL1130095, “Synthesis of analogs of 2-methoxyestradiol with enhanced inhibitory effects on tubulin polymerization and cancer cell growth” (J Med Chem, 1997).
# What was measured:
# [1] = tested on: OVCAR-3; experiment: In vitro cytotoxicity value corresponding to 50% growth inhibition against OVCAR-3 (ovarian) cell line.; assay type: functional; conditions: Homo sapiens
# [2] = tested on: HCT-116; experiment: The In vitro cytotoxicity value is the concentration of the compound corresponding to 50% growth inhibition againstHCT-116 (colon) cell line.; assay type: functional; conditions: Homo sapiens
# [3] = molecular target: T1, Tubulin (Bos taurus, UniProt Q6B856+Q862L2+Q862F3); experiment: Evaluated for inhibition of tubulin polymerization.; assay type: functional
# Method in brief: (§1)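 Electrophoretically homogeneous bovine brain tubulin at 1.2 mg/mL (12 µM), preincubated at 26 °C with varying compound concentrations, then chilled on ice before GTP was added. Assembly was followed at 26 °C by turbidity at 350 nm, and the extent was read at 20 min. IC50 was derived graphically from at least two independent assays.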
# [4] = tested on: Panel (Carcinoma cell lines); experiment: Mean graph midpoint for growth inhibition of all human cancer cell lines; assay type: functional
# [5] = tested on: SF-539; experiment: The In vitro cytotoxicity corresponding to 50% growth inhibition against […] (central nervous system) cell line.; assay type: functional; conditions: Homo sapiens
# [6] = tested on: UACC-62; experiment: In vitro cytotoxicity value corresponding to 50% growth inhibition against UACC-62(melanoma) cell line.; assay type: functional; conditions: Homo sapiens
# [7] = tested on: DU-145; experiment: The In vitro cytotoxicity value corresponding to 50% growth inhibition against DU-145 (prostate) cell line.; assay type: functional; conditions: Homo sapiens
# [8] = tested on: SN12C; experiment: In vitro cytotoxicity value corresponding to 50% growth inhibition against SN12C (renal) cell line.; assay type: functional; conditions: Homo sapiens
# [9] = tested on: MDA-MB-435; experiment: In vitro cytotoxicity value corresponding to 50% growth inhibition against MDA-MB-435 (breast) cell line.; assay type: functional; conditions: Homo sapiens
# [10] = tested on: HOP-62; experiment: In vitro cytotoxicity value corresponding to 50% growth inhibition against HOP-62(non small cell lung) cell line.; assay type: functional; conditions: Homo sapiens
# [11] = molecular target: Tubulin beta chain (Bos taurus) (UniProt Q6B856); experiment: Evaluated for % inhibition of colchicine binding to tubulin.; parameters: concentration or dose not given beside the values; conditions: concentration not given here
# Method in brief: (§2)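 Mixtures held 1.0 µM bovine brain tubulin (0.1 mg/mL), 5.0 µM [³H]colchicine and 50 µM inhibitor, incubated 10 min at 37 °C. Bound-colchicine inhibition is given as percent, from triplicate samples in each experiment.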
# [12] = tested on: HCT-116; experiment: In vitro cytotoxicity value corresponding to 50% growth inhibition against HCT116 (colon) cell line.; assay type: functional; conditions: Homo sapiens
# [13] = molecular target: T1, Tubulin; experiment: The compound was evaluated for inhibition of tubulin polymerization, which is purified from bovine brain; assay type: functional; method in brief: as §1
# [14] = molecular target: Tubulin (Bos taurus) (UniProt Q6B856+Q862L2+Q862F3); experiment: The compound was evaluated for inhibition of colchicine binding to tubulin.; assay type: protein assay; conditions: concentration not given here; method in brief: as §2
# [15] = molecular target: Estrogen receptor (Rattus norvegicus) (UniProt P06211+Q62986); experiment: Relative binding affinity for estrogen receptor using a tritium labeled estrogen as the tracer and immature rat uterine cytosol; assay type: protein assay; conditions: Uterus
# Method in brief: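 Competitive radiometric binding with a tritiated estrogen tracer and immature rat uterine cytosol as receptor source, incubated at 0 °C for 18 or 20 h. […] Coefficient of variation between replicate experiments is typically below 30%.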
# [16] = tested on: HOP-62; experiment: The In vitro cytotoxicity value is the concentration corresponding to 50% growth inhibition against HOP-62 (non small cell lung) cell line.; assay type: functional; conditions: Homo sapiens
# Chain of Tubulin beta chain (Bos taurus) (Q6B856 whole entry): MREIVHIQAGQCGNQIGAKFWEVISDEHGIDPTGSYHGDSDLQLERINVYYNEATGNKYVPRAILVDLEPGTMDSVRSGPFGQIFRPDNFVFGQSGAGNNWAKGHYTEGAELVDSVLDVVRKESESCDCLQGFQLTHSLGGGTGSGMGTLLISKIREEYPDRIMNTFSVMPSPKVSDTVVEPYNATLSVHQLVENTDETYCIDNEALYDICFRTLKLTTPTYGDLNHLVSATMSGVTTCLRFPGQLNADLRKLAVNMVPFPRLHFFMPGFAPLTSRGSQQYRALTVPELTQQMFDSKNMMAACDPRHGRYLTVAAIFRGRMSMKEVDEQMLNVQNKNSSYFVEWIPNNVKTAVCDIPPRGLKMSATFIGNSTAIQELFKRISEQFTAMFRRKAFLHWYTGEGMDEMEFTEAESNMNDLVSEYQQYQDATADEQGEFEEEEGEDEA
IC50 [13],inhibition [14],Structure (SMILES),GI50 [1],GI50 [2],IC50 [3],GI50 [4],GI50 [5],GI50 [6],GI50 [7],GI50 [8],GI50 [9],GI50 [10],inhibition [11],GI50 [12],relative binding affinity (RBA) [15],GI50 [16]
–,–,C[C@]12CC[C@@H]3c4cc(Br)c(O)c(Br)c4CC[C@H]3[C@@H]1CC[C@@H]2O,17000 nM,20000 nM,> 40000 nM,25000 nM,21000 nM,17000 nM,40000 nM,28000 nM,27000 nM,–,–,–,–,–
–,–,CCOc1cc2c(cc1O)C(=O)C[C@@H]1[C@@H]2CC[C@]2(C)[C@@H](O)CC[C@@H]12,630 nM,–,4100 nM,130 nM,710 nM,10 nM,170 nM,180 nM,< 10 nM,30 nM,19%,20 nM,–,–
–,–,CCOc1cc2c(cc1O)CC[C@@H]1[C@@H]2CC[C@]2(C)[C@@H](N)CC[C@@H]12.Cl,1300 nM,–,> 40000 nM,3300 nM,4000 nM,3600 nM,1900 nM,5200 nM,1700 nM,11000 nM,–,3200 nM,–,–
–,–,CCOc1cc2c(c(OCC)c1O)CC[C@@H]1[C@@H]2CC[C@]2(C)[C@@H](O)CC[C@@H]12,90 nM,–,8800 nM,2700 nM,–,–,3300 nM,4800 nM,200 nM,1300 nM,1.5%,800 nM,–,–
–,–,CCOc1cc2c(cc1O)/C(=N\NS(=O)(=O)c1ccc(C)cc1)C[C@@H]1[C@@H]2CC[C@]2(C)[C@@H](O)CC[C@@H]12,3200 nM,–,> 40000 nM,6200 nM,3500 nM,–,15000 nM,12000 nM,–,5100 nM,–,6700 nM,–,–
–,–,CCOc1cc2c(cc1O)C=CC1C2CC[C@@]2(C)C1CC[C@@H]2O (stereo partly drawn),1900 nM,–,4400 nM,3800 nM,2000 nM,4800 nM,2100 nM,4600 nM,340 nM,3900 nM,8.6%,1100 nM,–,–
–,–,CCOc1cc2c(cc1O)CC[C@@H]1[C@@H]2CC[C@]2(C)[C@@H](O)CC[C@@H]12,16 nM,–,1300 nM,76 nM,14 nM,16 nM,65 nM,39 nM,< 10 nM,18 nM,51%,26 nM,–,–
–,–,CCOc1cc2c(cc1O)/C(=N\N)C[C@@H]1[C@@H]2CC[C@]2(C)[C@@H](O)CC[C@@H]12,5400 nM,–,4300 nM,4200 nM,2800 nM,880 nM,17000 nM,17000 nM,6500 nM,1200 nM,9.6%,2100 nM,–,–
–,–,CCOc1cc2c(cc1O)C(N)C[C@@H]1[C@@H]2CC[C@]2(C)[C@@H](O)CC[C@@H]12 (stereo partly drawn),45000 nM,–,> 40000 nM,40000 nM,–,19000 nM,> 100000 nM,59000 nM,16000 nM,26000 nM,–,40000 nM,–,–
–,–,CCOc1cc2c(cc1O)[C@@H](O)C[C@@H]1[C@@H]2CC[C@]2(C)[C@@H](O)CC[C@@H]12,350 nM,–,2900 nM,830 nM,–,280 nM,710 nM,660 nM,5400 nM,–,12%,350 nM,–,–
1400 nM,34%,CCOc1cc2c(cc1O)/C(=N\OC)C[C@@H]1[C@@H]2CC[C@]2(C)[C@@H](O)CC[C@@H]12,26 nM,–,–,270 nM,–,52 nM,330 nM,390 nM,29 nM,110 nM,–,49 nM,< 0.001,–
–,–,Cc1cc2cc3c(cc2o1)CC[C@@H]1[C@@H]3CC[C@]2(C)[C@@H](O)CC[C@@H]12,18000 nM,–,> 40000 nM,14000 nM,14000 nM,16000 nM,17000 nM,16000 nM,23000 nM,–,–,510 nM,–,19000 nM
–,–,CC(=O)Oc1cc2c(cc1OCC(F)(F)F)[C@H]1CC[C@]3(C)[C@@H](OC(C)=O)CC[C@H]3[C@@H]1CC2=O,24000 nM,–,> 40000 nM,20000 nM,23000 nM,18000 nM,20000 nM,20000 nM,18000 nM,20000 nM,–,21000 nM,–,–
–,–,CC#Cc1cc2c(cc1O)CC[C@@H]1[C@@H]2CC[C@]2(C)[C@@H](O)CC[C@@H]12,340 nM,–,4800 nM,1700 nM,950 nM,500 nM,3600 nM,6900 nM,130 nM,1700 nM,11%,480 nM,–,–
–,–,CCOc1cc2c(cc1O)CC[C@@H]1[C@@H]2CC[C@]2(C)[C@@H](OS(=O)O[C@H]3CC[C@H]4[C@@H]5CCc6cc(O)c(OCC)cc6[C@H]5CC[C@]34C)CC[C@@H]12,270 nM,–,5900 nM,1100 nM,570 nM,1300 nM,1100 nM,2600 nM,220 nM,830 nM,24%,490 nM,–,–
–,–,C[C@]12CC[C@@H]3c4cc(OCC(F)(F)F)c(O)cc4CC[C@H]3[C@@H]1CC[C@@H]2O,460 nM,–,1500 nM,2600 nM,1400 nM,2300 nM,7000 nM,4500 nM,280 nM,12000 nM,11%,3200 nM,–,–
–,–,CC(=O)Oc1cc2c(cc1OC(C)=O)[C@H]1CC[C@]3(C)[C@@H](OC(C)=O)CC[C@H]3[C@@H]1CC2,6400 nM,–,> 40000 nM,3700 nM,3500 nM,2500 nM,3200 nM,5100 nM,320 nM,4800 nM,–,5100 nM,–,–
–,–,COc1cc2c(cc1O)CC[C@@H]1[C@@H]2CC[C@]2(C)[C@@H](O)CC[C@@H]12 [2-METHOXYESTRADIOL],210 nM,470 nM,3100 nM,1300 nM,320 nM,360 nM,1800 nM,950 nM,80 nM,–,19%,–,0.245,700 nM
1100 nM,63%,CCOc1cc2c(cc1O)/C(=N\O)C[C@@H]1[C@@H]2CC[C@]2(C)[C@@H](O)CC[C@@H]12,17 nM,–,–,79 nM,13 nM,17 nM,26 nM,21 nM,10 nM,11 nM,–,11 nM,< 0.001,–

Structure (SMILES),IC50 [13],inhibition [14],GI50 [1],GI50 [2],IC50 [3],GI50 [4],GI50 [5],GI50 [6],GI50 [7],GI50 [8],GI50 [9],GI50 [10],inhibition [11],GI50 [12],relative binding affinity (RBA) [15],GI50 [16]
C[C@]12CC[C@@H]3c4cc(OCC(F)(F)F)c(O)cc4/C(=N\O)C[C@H]3[C@@H]1CC[C@@H]2O,2300 nM,28%,16 nM,–,–,66 nM,21 nM,15 nM,49 nM,45 nM,10 nM,17 nM,–,31 nM,0.007,–
